# Measured values pooled from the literature.
# Organism: Acinetobacter baumannii
# Effect on: microbial growth
Compound,technique,strain,time,setting,MIC
O=[N+]([O-])c1ccc(/C=N/Nc2nc(Nc3ccccc3)nc(N3CCOCC3)n2)o1,,,,,> 120 µM
NC1CCCCc2c1[nH]c1cc(Cl)c(Cl)cc21 (stereo not drawn),broth dilution,ATCC19606,,,8 µg/mL
N=C(N)c1ccc(OCc2cc(Br)cc(COc3ccc(C(=N)N)cc3)c2)cc1,broth dilution,ATCC17978,,,> 200 µg/mL
COc1cccc2c(O)c3c(cc12)C[C@H]1C[C@H]2[C@H](N(C)C)C(O)=C(C(N)=O)C(=O)[C@@]2(O)C(O)=C1C3=O,broth dilution,ATCC19606,,,> 32 µg/mL
NC[C@H]1O[C@H](O[C@H]2[C@H](O)[C@@H](O[C@H]3O[C@H](CO)[C@@H](O)[C@H](N)[C@H]3O)[C@H](N)C[C@@H]2N)[C@H](N)C[C@@H]1O,broth dilution,,,,2.6 µM
CCCCCCC/C=C/C(=O)N1C(=O)/C(=C(\O)CCCC)C(=O)C1CC(C)C (stereo not drawn),,ATCC19606,,,200 µg/mL
CN(C)[C@@H]1C(O)=C(C(N)=O)C(=O)[C@@]2(O)C(O)=C3C(=O)c4c(c(F)c5ccc(CNC6CC6)cc5c4O)C[C@H]3C[C@@H]12,broth dilution,ATCC19606,,,1 µg/mL
N=C(N)c1ccc(OCc2ccc(-c3ccccc3)cc2COc2ccc(C(=N)N)cc2)cc1,broth dilution,ATCC17978,,,> 200 µg/mL
CN[C@@H]1[C@@H](O)[C@@H](O[C@@H]2[C@@H](O)[C@H](O[C@H]3OC(CNCCO)=CC[C@H]3N)[C@@H](N)C[C@H]2NC(=O)[C@@H](O)CCN)OC[C@]1(C)O,,,,,2 µg/mL
CN(C)c1ccc(O)c2c1C[C@H]1C[C@H]3[C@H](N(C)C)C(O)=C(C(N)=O)C(=O)[C@@]3(O)C(O)=C1C2=O,broth dilution,ATCC19606,,,≤ 0.125 µg/mL
C/C(=C\c1ccc(O)cc1)C(=O)Nc1ccc(C(=O)N[C@@H](CC(N)=O)C(=O)Nc2ccc(C(=O)Nc3ccc(C(=O)Nc4ccc(C(=O)O)cc4)c(O)c3OC(C)C)cc2)cc1,,DSM30008,,,0.25 µg/mL
CC1(C)S[C@@H]2[C@H](NC(=O)C(C(=O)O)c3ccccc3)C(=O)N2[C@H]1C(=O)O (stereo partly drawn),broth dilution,,,clinical isolate,> 200 µM
O=C(Nc1ccc(F)c(Cl)c1)c1cc(Cl)ccc1O,broth dilution,BAA1605,,,> 64 µg/mL
CC(C)(O/N=C(\C(=O)N[C@@H]1C(=O)N2C(C(=O)[O-])=C(C[N+]3(CCNC(=O)c4ccc(O)c(O)c4Cl)CCCC3)CS[C@H]12)c1csc(N)n1)C(=O)O,,DSM30007,,,0.2 µM
O=C(O)c1ccc(-n2cc(/C=N/Nc3ccc(Br)cc3)c(-c3cccc(F)c3)n2)cc1,,ATCCBAA1605,,,6.25 µg/mL
COc1c2c(c(O)c3cc(F)ccc13)C(=O)C1=C(O)[C@]3(O)C(=O)C(C(N)=O)=C(O)[C@@H](N(C)C)[C@@H]3C[C@@H]1C2,broth dilution,ATCC19606,,,2 µg/mL
CC(C)Oc1c(NC(=O)c2ccc(NC(=O)[C@H](CC(N)=O)NC(=O)c3ccc(NC(=O)c4ccc(C#N)s4)cc3)cc2)ccc(C(=O)Nc2ccc(C(=O)O)cc2)c1O,,DSM30008,,,0.125 µg/mL
CN[C@H](CC(C)C)C(=O)N[C@H]1C(=O)N[C@@H](CC(N)=O)C(=O)N[C@H]2C(=O)N[C@H]3C(=O)N[C@H](C(=O)N[C@H](C(=O)O)c4cc(O)cc(O)c4-c4cc3ccc4O)[C@H](O)c3ccc(c(Cl)c3)Oc3cc2cc(c3O[C@@H]2O[C@H](CO)[C@@H](O)[C@H](O)[C@H]2O[C@H]2C[C@](C)(N)[C@H](O)[C@H](C)O2)Oc2ccc(cc2Cl)[C@H]1O,broth dilution,BAA747,,,> 128 µM
CC(C)CNc1nc(Cl)c2c(c1O)C(=O)C1=C(O)[C@]3(O)C(=O)C(C(N)=O)=C(O)[C@@H](N(C)C)[C@@H]3C[C@@H]1C2.Cl.Cl.Cl,broth dilution,ATCC19606,,,2 µg/mL
O=C(Cc1ccc(O)c(O)c1)NCCCCCCCC[P+](c1ccccc1)(c1ccccc1)c1ccccc1.[Br-],broth dilution,ATCC19606,18 h,,> 32 µg/mL
CN(C)[C@@H]1C(O)=C(C(N)=O)C(=O)[C@@]2(O)C(O)=C3C(=O)c4c(cc5ccc(-c6cccnc6)cc5c4O)C[C@H]3C[C@@H]12,broth dilution,ATCC19606,,,32 µg/mL
O=C(O)c1ccc(-n2cc(/C=N/Nc3ccc(Br)cc3)c(-c3ccc4ccccc4c3)n2)cc1,,ATCCBAA1605,,,12.5 µg/mL
CN(C)c1cc(NC(=O)CNC(C)(C)C)c(O)c2c1C[C@H]1C[C@H]3[C@H](N(C)C)C(O)=C(C(N)=O)C(=O)[C@@]3(O)C(O)=C1C2=O,,ATCC19606,,,1.2 µg/mL
O=C(CCCCCCCCCC[P+](c1ccccc1)(c1ccccc1)c1ccccc1)Nc1ccc(O)c(O)c1.[Br-],broth dilution,ATCC19606,18 h,,> 32 µg/mL
CCCCCCC/C=C/C(=O)N1C(=O)/C(=C(\O)c2ccncc2)C(=O)C1CC(C)C (stereo not drawn),,ATCC19606,,,> 200 µg/mL
NC1CCCCc2c1[nH]c1ccc(Br)cc21 (stereo not drawn),broth dilution,ATCC19606,,,16 µg/mL
COc1ncc(O)c2c1C[C@H]1C[C@H]3[C@H](N(C)C)C(O)=C(C(N)=O)C(=O)[C@@]3(O)C(O)=C1C2=O.Cl.Cl,broth dilution,ATCC19606,,,0.5 µg/mL
C/C(O)=C1\C(=O)C(CC(C)C)N(C(=O)C=Cc2ccccc2)C1=O (stereo not drawn),,ATCC19606,,,> 200 µg/mL
C[C@@H](O)[C@H]1C(=O)N2C(C(=O)O)=C(S[C@@H]3CN[C@H](C(=O)N(C)C)C3)[C@H](C)[C@H]12,broth dilution,ATCC19606,,,0.5 µg/mL
O=C(O)c1ccc(-n2cc(/C=N/Nc3cccc(Br)c3)c(-c3ccc(F)cc3)n2)cc1,,ATCCBAA1605,,,12.5 µg/mL
C[C@@H](O)[C@H]1C(=O)N2C(C(=O)O)=C(S[C@@H]3CN[C@H](C(=O)N(C)C)C3)[C@H](C)[C@H]12,broth dilution,KCCM40203,16 h,,2 µM
N=C(N)c1ccc(OCc2cccc(COc3ccc(C(=N)N)cc3)c2)cc1,broth dilution,ATCC17978,,,> 200 µg/mL
O=C(O)c1ccc(-n2cc(/C=N/Nc3cccc(F)c3)c(-c3ccc4ccccc4c3)n2)cc1,,ATCCBAA1605,,,25 µg/mL
CCCCCCC/C=C/C(=O)N1C(=O)/C(=C(\O)c2ccc(O)cc2)C(=O)C1CC(C)C (stereo not drawn),,ATCC19606,,,> 200 µg/mL
O=C(CCCCCCCC[P+](c1ccccc1)(c1ccccc1)c1ccccc1)Nc1cc(O)c(O)c(O)c1.[Br-],broth dilution,ATCC19606,18 h,,> 32 µg/mL
CN(C)[C@@H]1C(O)=C(C(N)=O)C(=O)[C@@]2(O)C(O)=C3C(=O)c4c(O)c(N)nc(F)c4C[C@H]3C[C@@H]12.Cl.Cl,broth dilution,ATCC19606,,,0.5 µg/mL
CCCCCCC/C=C/C(=O)N1C(=O)/C(=C(/C)O)C(=O)C1CCCCN (stereo not drawn),,ATCC19606,,,> 200 µg/mL
CN(C)[C@@H]1C(O)=C(C(N)=O)C(=O)[C@@]2(O)C(O)=C3C(=O)c4c(O)cnc(-c5ccccc5)c4C[C@H]3C[C@@H]12.Cl.Cl,broth dilution,ATCC19606,,,0.125 µg/mL
N=C(N)NN=Cc1ccc(OC/C=C\COc2ccc(C=NNC(=N)N)cc2)cc1,,ATCC19606,16 h,,≤ 51 µg/mL
